OXTR ag: agonists of human oxytocin receptor; actives 0.32% (n = 320,000); activation, % at 3 µM; P30559; CHO-OTR cells, Fluo-8 calcium fluorescence; normalized: DMSO 0%, oxytocin 100%;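 active = activation above the mean of all tested compounds plus 3 SD, cutoff set per screening run, cut at about 20% in these data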;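 note: peak over basal fluorescence ratio from a 100 s FLIPR kinetic read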
Target sequence (P30559 whole entry, looked up): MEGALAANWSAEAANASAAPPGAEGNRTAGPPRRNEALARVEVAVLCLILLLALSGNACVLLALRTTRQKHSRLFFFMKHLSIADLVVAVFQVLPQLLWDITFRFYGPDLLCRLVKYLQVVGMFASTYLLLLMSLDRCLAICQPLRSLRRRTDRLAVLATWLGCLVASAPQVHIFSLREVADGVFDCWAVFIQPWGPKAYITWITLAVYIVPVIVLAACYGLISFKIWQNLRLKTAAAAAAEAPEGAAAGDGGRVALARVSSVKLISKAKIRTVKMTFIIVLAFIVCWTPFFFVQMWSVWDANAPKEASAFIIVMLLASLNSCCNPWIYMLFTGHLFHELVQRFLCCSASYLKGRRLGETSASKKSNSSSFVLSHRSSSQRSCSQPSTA
V1R ag counter: counter-screen for oxytocin receptor agonists: human V1a receptor agonists | P37288 | CHO-V1R cells, Fluo-8 calcium fluorescence, agonist mode; 0% DMSO, 100% 3 nM vasopressin | activation, % at 3 µM | actives 0.25% (n = 320,000) | AID 2797;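 active = activation above the mean activation of all tested compounds plus 3 SD, per screening run, cut at about 20% in these data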;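 note: signal is peak over basal fluorescence ratio across a 100 second FLIPR read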
TRPML3 agonist: agonists of human TRPML3 channel; Q8TDD5; HEK293 TRPML3-YFP, Fluo-8 calcium fluorescence; 100% = the carbachol control signal; activation, % at 3 µM; actives 0.29% (n = 220,000); AID 1448;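 active = activation above its plate's cutoff, the mean activation of the plate's test wells plus 3 SD, cut at about 12% in these data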;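 note: 0% = DMSO only wells and 100% = carbachol wells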
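Test system: HEK293 cells stably carrying human TRPML3-YFP; Doses: single dose, 3 µM final nominal compound, 0.3% DMSO final; Schedule: dye loading 1 h 37 °C then 30 min ambient, 125 s read; Technique: Fluo-8 calcium fluorescence; Benchmarks: high control carbachol 87 µM, low control DMSO.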
zfTRPN1 agonist: zebrafish TRPN1 (NompC) channel agonism; HEK293 zebrafish TRPN1-YFP, Fluo-8 calcium fluorescence; 100% = response to 87 µM carbachol; activation, % at 3 µM; actives 0.18% (n = 220,000); AID 1424;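 active = activation above its plate's cutoff, the mean activation of test wells on that plate plus 3 SD, cut at about 19% in these data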;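 note: 0% = DMSO alone and 100% = 87 µM carbachol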
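Material: zebrafish TRPN1-YFP in HEK293 cells; Doses: single test compound dose, 3 µM nominal, 0.3% DMSO; Timing: dye loading 1 h at 37 °C, then 30 min room temperature; Technique: intracellular calcium fluorescence with Fluo-8; Benchmarks: high carbachol 87 µM, low DMSO alone.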
OXTR potentiate: human OXTR potentiation; P30559; CHO-OTR cells, Fluo-8 calcium fluorescence, potentiator mode; 0% = oxytocin EC15, 100% = EC100; actives 0.061% (n = 320,000); AID 2445; activation, % at 3 µM;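 active = activation above that plate's cutoff, the mean activation of tested compounds plus 3 SD, cut at about 6.6% in these data, passing the limit was not always enough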;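 note: 100% uses oxytocin at 75 nM as the full agonist control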
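Dosing: Single dose, 3.0 µM nominal final compound concentration | Material: Human OTR in CHO cells | Technique: Kinetic Fluo-8 calcium fluorescence | Benchmarks: EC15 oxytocin alone as 0%, 75 nM oxytocin as 100% | Probe or stimulus: Oxytocin at about EC15, sub-maximal agonist stimulus | Incubation: Compound 6 min at room temperature before oxytocin, 100 s read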
An asterisk follows results filed as active; . = no result shown. The list is not random: actives were taken first. Their share in the collection is about 0.55%.

SMILES	OXTR ag	V1R ag counter	TRPML3 agonist	zfTRPN1 agonist	OXTR potentiate
O=C(CN1CCOCCOCCOCCOCC1)Nc1ccccc1	0	0	1	-1	-11
C=CCN(C(=O)CC(NC(C)=O)c1ccccc1)c1nc(-c2ccc(S(C)(=O)=O)cc2)cs1 (configuration not stated)	1	0	.	.	-2
COc1cccc(/C=N/N=C(\N)c2nonc2N)c1O	0	0	1	-1	-8
CN(Cc1ccccc1)C(=O)c1ccc(NC(=O)C2CCN(C(=O)OC(C)(C)C)CC2)cc1	17	12	.	.	-12
O=C(NCc1cccc(C(F)(F)F)c1)c1cccc2c1C(=O)c1ccc(N3CCC(Cc4ccccc4)CC3)cc1S2(=O)=O	23*	24*	.	.	-11
CC(=O)OCC1O[C@@H](O[C@@H]2C[C@H]3C(C)(C)[C@H](OC(C)=O)CC[C@]3(C)[C@H]3CC[C@]45C[C@]4(CC[C@H]5[C@@H](C)C[C@@H](O)[C@H](O)C(C)(C)O)[C@@]32C)[C@H](O)[C@@H](O)[C@@H]1O (some centres not stated)	69*	87*	0	1	-18
CCN(CC)c1ccc(/C=C/C(=O)c2ccc(Br)cc2)cc1	143*	154*	59*	56*	-7
CCOC(=O)c1nn(-c2ccccc2)c2nnc(Cc3ccc(C)cc3)c(=O)n12	-3	0	0	0	12*
Cc1ccc(C(=O)NNC(=S)NC(=O)c2ccccc2)cc1	88*	96*	.	.	-19
COc1ccc(C(OCC(O)CNCCc2ccc(S(N)(=O)=O)cc2)c2ccc(OC)cc2)cc1 (configuration not stated)	2	0	.	.	-12
N#Cc1c(NC(=S)NC(=O)c2ccccc2)sc2c1CCN(CCc1ccccc1)C2	28*	57*	14*	24*	-15
Cc1cccc(C=Nc2ccc3c4c(cccc24)CC3)c1O	9	25*	7	9	-6
CN1CCN(c2ccc(C(F)(F)F)cc2NC(=O)Nc2ccccc2)CC1	34*	33*	.	.	-24
CCN1CCN(C(CNS(=O)(=O)c2cccs2)c2cccnc2)CC1 (configuration not stated)	0	1	1	2	-1
CCOC(=O)C1(CC2CCCCO2)CCN(Cc2nc(C(C)C)cs2)CC1 (configuration not stated)	-1	2	2	1	-9
CCCOc1ccc(C(=O)NC(=S)NNC(=O)c2c(-c3ccccc3)noc2C)cc1	93*	106*	52*	99*	-19
CN(C)c1ccc(/C=C/c2cc[n+]([O-])cc2)cc1	18	20	12*	15	-7
CC(C)Cc1ccc(C(C)C(=O)Nc2nccs2)cc1 (configuration not stated)	32*	29*	11	12	-14
C/C(=N\Nc1ncnc2sc(C)c(C)c12)c1ccccn1	124*	134*	.	.	-15
CN(C)c1ccc(/C=C/C(=O)c2ccc3c(c2)OCO3)cc1	75*	77*	.	.	-12
CCOC(=O)Cn1c(=O)oc2cc(S(=O)(=O)Nc3ccc(F)cc3)ccc21	36*	33*	7	19*	-10
COc1ccc2c(n1)Sc1nc3ccccc3nc1N2	86*	56*	29*	57*	-21
CC(=O)Nc1ccc(Sc2ncccc2C(=O)Nc2ccc(OC(F)(F)F)cc2)cn1	71*	67*	31*	48*	-8
O=C1/C(=C\c2cc([N+](=O)[O-])ccc2O)SC(=S)N1Cc1ccc(Cl)cc1	96*	67*	.	.	-25
CCN1CCCC1CNC(=O)C(=O)Nc1ccccc1 (configuration not stated)	2	1	0	0	-3
SMILES	OXTR ag	V1R ag counter	TRPML3 agonist	zfTRPN1 agonist	OXTR potentiate
COC(=O)C(Cc1c[nH]c2ccccc12)NC(=O)c1cc(-c2ccc(OC)c(OC)c2)oc1C (configuration not stated)	2	5	0	-1	-18
Cc1ccccc1C(=O)NNC(=S)NC(=O)c1ccc(Cl)cc1Cl	73*	85*	57*	72*	-14
N=C1/C(=C\c2coc3ccccc3c2=O)C(=O)N=C2SC(c3ccncc3)=NN12	92*	98*	34*	61*	-8
CCCCCCn1c(=O)[nH]c2nc3cc(N)c(C)cc3nc2c1=O	.	.	15*	42*	.
Cc1nnsc1C(=O)N/N=C/c1ccccc1	0	2	0	1	-4
COc1cccc(-c2c(C(=O)N/N=C(\C)c3cccs3)nnn2-c2nonc2N)c1	44*	60*	.	.	-7
COc1ccc(N/N=C(\C#N)C(=N)SCc2ccccc2)cc1	.	.	15*	19*	.
CCC1=NN2C(=N)/C(=C/c3cc(C)n(Cc4ccccc4)c3C)C(=O)N=C2S1	53*	69*	0	0	-22
Cc1onc(-c2ccccc2)c1C(=O)NNC(=O)c1ccccc1O	0	0	.	.	-4
CCOc1cc(NC(=S)Nc2ccccc2)c(OCC)cc1NC(=O)c1ccccc1	-2	-1	77*	0	-8
CN1/C(=C\C=C2/SC(=S)NC2=O)C(C)(C)c2ccccc21	123*	100*	19*	33*	-18
N=C1/C(=C\c2coc3ccc(O)cc3c2=O)C(=O)N=C2SC=CN12	47*	42*	18*	84*	-26
COc1cc(OC)cc(C(=O)NCC2CCCN(C(=O)c3oc(C)cc3C)C2)c1 (configuration not stated)	0	0	.	.	7
Cc1ccc(NS(=O)(=O)c2ccc(C(=O)N3CC(C)OC(C)C3)cc2)cc1 (configuration not stated)	41*	37*	.	.	-17
COC(=O)c1sc(N2CCN(c3ccc(Cl)cc3)CC2)nc1N	3	4	1	1	-11
O=[N+]([O-])c1c(C(Cl)Cl)nn(-c2ccc(Cl)cc2)c1N1CCCCC1	-3	1	0	0	-6
Cc1cccc(NC(=O)C2(c3ccccc3)CCOCC2)c1	-2	-1	1	0	-5
C=CCN1C(=O)/C(=C/C=C2/N(CC)c3ccc(S(=O)(=O)N(C)C)cc3N2CC)SC1=S	30*	26*	4	11	-20
CC1(C)CSC(=NCc2ccccc2)N1C(=O)c1cccc([N+](=O)[O-])c1	10	7	15*	40*	-12
C=CCn1c(SCC)nc(O)cc1=O	29*	60*	1	1	-5
CCCCn1c(N)c(N(CC(C)C)C(=O)c2ccc(-c3ccc(Cl)cc3)o2)c(=O)[nH]c1=O	-3	-2	.	.	-6
O=C(O)CCC(=O)Nc1ccc(Oc2ncnc3cc(Cl)ccc23)nc1	0	0	2	1	-10
O=c1c2cc(F)ccc2sn1-c1ccccc1	18	14	.	.	-9
COc1ccc(C(=O)NNC(=S)NC(=O)c2cccs2)cc1	13	9	.	.	-15
CCC(CC)NC(=O)c1nn(Cc2ccccc2)c(=O)c2ccccc12	-1	-1	.	.	0
